Active and inactive are the calls of the source. The calls are words filed in the database; no cut-off is given here.
How the values were obtained:
[1] = Inhibition of bovine brain tubulin polymerization preincubated for 15 mins followed by GTP addition and measured for 20 mins by spectrophotometric method; set-up: species or system Bos taurus
How it was run: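 Final mixture: 10 μM (1 mg/mL) bovine brain tubulin, 0.8 M monosodium glutamate pH 6.6, 4% DMSO, 0.4 mM GTP, varied compound concentrations. All components except GTP preincubated 15 min at 30 °C, chilled to 0 °C, GTP added, then jumped to 30 °C.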

MDA-MB-231 [2] = experiment: Vascular disrupting activity in luciferase expressing human MDA-MB-231 cells xenografted in BALB/c SCID mouse at 200 mg/kg, ip at 24 hrs by bioluminescence imaging method relative to control; format: functional
How it was run: (§1)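 Orthotopic tumors from 1 × 10^6 MDA-MB-231-luc cells in PBS/50% Matrigel injected into left upper mammary fat pad of BALB/c SCID mice. Dynamic BLI over 30 min after luciferin injection at baseline, then 4 and 24 h after IP dosing in saline (200 mg/kg in the mouse shown), with fresh luciferin each time; signal reduction expressed versus baseline.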

MDA-MB-231 [3] = experiment: Vascular disrupting activity in luciferase expressing human MDA-MB-231 cells xenografted in BALB/c SCID mouse at 200 mg/kg, ip at 4 hrs by bioluminescence imaging method relative to control; format: functional; how it was run: as §1
DU-145 = experiment: Growth inhibition of human DU145 cells after 48 hrs by SRB assay; format: functional; settings: DU-145, 48 h
How it was run: (§2)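 Cells plated at 7000–8000 per well in DMEM with 5% FBS/1% gentamicin, grown 24 h at 37 °C, 5% CO2. Compounds from 10 mg/mL DMSO stock added as serial dilutions; doxorubicin and paclitaxel as positive controls.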

SK-OV-3 = experiment: Growth inhibition of human SKOV3 cells after 48 hrs by SRB assay; format: functional; settings: SK-OV-3, 48 h; how it was run: as §2
NCI-H460 = experiment: Growth inhibition of human NCI-H460 cells after 48 hrs by SRB assay; format: functional; settings: NCI-H460, 48 h; how it was run: as §2
Bos taurus [4] = species on record: Bos taurus; experiment: Inhibition of [3H]colchicine binding to calf brain tubulin at 1 uM incubated for 10 mins by scintillation counting method relative to control
How it was run: (§3)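 Tubulin at 1.0 μM with 5.0 μM [3H]colchicine, 5% (v/v) DMSO and test compound at 1.0 or 5.0 μM. Binding-stabilizing buffer: 1.0 M monosodium glutamate (pH 6.6), 0.5 mg mL–1 BSA, 0.1 M glucose-1-phosphate, 1.0 mM MgCl2, 1.0 mM GTP. Incubated 10 min at 37 °C, stopped with ice-cold water, trapped on DEAE-cellulose filters and scintillation-counted. Counts corrected for filter binding without tubulin; percent inhibition versus no-inhibitor samples.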

Bos taurus [5] = species on record: Bos taurus; experiment: Inhibition of [3H]colchicine binding to calf brain tubulin at 5 uM incubated for 10 mins by scintillation counting method relative to control; how it was run: as §3
A549 = experiment: Vascular disrupting activity in human A549 cells xenografted in T-cell deficient athymic homozygous nude rat assessed as reduction of blood flow at 15 mg/kg, ip after 2 hrs by color doppler ultrasound imaging method; format: functional, organism-based
How it was run: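 Nude rat bearing subcutaneous leg A549 tumor (3 × 10^6 cells in serum-free medium with 50% Matrigel; tumor about 0.5 cm3). Under isoflurane, color-Doppler ultrasound performed before and 2 h after 15 mg/kg IP in 500 μl saline; tumor blood perfusion compared with baseline.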

Row | Compound | IC50 [1] | Activity (MDA-MB-231 [2]) | Activity (MDA-MB-231 [3]) | GI50 (DU-145) | GI50 (SK-OV-3) | GI50 (NCI-H460) | inhibition (Bos taurus [4]) | inhibition (Bos taurus [5]) | Activity (A549)
1 | COc1cc(C(=O)C2=CCCc3c2ccc(OC)c3OP(=O)([O-])[O-])cc(OC)c1OC.[Na+].[Na+] | > 20000 nM | 81% | 99% | 12.6 nM | 12.9 nM | 52.4 nM | – | – | –
2 | COc1ccc2c(c1O)CCC=C2C(=O)c1cc(OC)c(OC)c(OC)c1 | 1200 nM | – | – | 7.3 nM | 6.22 nM | 21.6 nM | 81% | 98% | –
3 | COc1cc(C2=CCCc3c2ccc(OC)c3OP(=O)(O)O)cc(OC)c1OC | > 20000 nM | – | – | 3.27 nM | 1.9 nM | 3.73 nM | – | – | Active

From ChEMBL document CHEMBL4257558, “Synthesis of dihydronaphthalene analogues inspired by combretastatin A-4 and their biological evaluation as anticancer agents” (Medchemcomm, 2018)
